According to ChEMBL document CHEMBL1914330 (Eur J Med Chem, 2011):
Calls of active or inactive are those of the source. The calls are words filed in the database; no cut-off is given here.

Key:
MOLT-4 = assay: Antiproliferative activity against human MOLT4 cells after 2 days by coulter counter analysis; assay type: functional, cell-based; settings: MOLT-4, 48 h
L1210 = assay: Antiproliferative activity against mouse L1210 cells after 2 days by coulter counter analysis; assay type: functional, cell-based; settings: L1210, 48 h
Method in brief: (§1)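 Cells suspended at 300,000–500,000 cells/mL and mixed 1:1 with diluted compound. Incubated at 37 °C for two days, then counted with a Coulter counter. IC50 is the concentration inhibiting proliferation by 50%, as mean ± SE from dose-response curves of at least three independent experiments.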

CCRF-CEM [1] = assay: Antiproliferative activity against human CEM cells after 2 days by coulter counter analysis; assay type: functional, cell-based; settings: 48 h; method in brief: as §1
HeLa = assay: Antiproliferative activity against human HeLa cells after 2 days by coulter counter analysis; assay type: functional, cell-based; settings: 48 h; method in brief: as §1
FM3A = assay: Antiproliferative activity against mouse FM3A cells after 2 days by coulter counter analysis; assay type: functional, cell-based; settings: 48 h
Bos taurus = species on record: Bos taurus; assay: Inhibition of bovine brain tubulin polymerization at 20 uM after 20 mins by turbidimetry
Method in brief: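 Purified bovine brain tubulin at 10 µM was preincubated with compound in glutamate buffer at 30 °C, then cooled to 0 °C and GTP added. Samples were warmed to 30 °C in a recording spectrophotometer and assembly followed by turbidity.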

[2] = Antiproliferative activity against human taxol-resistant A549-T12 cells after 72 hrs by MTT assay; assay type: functional, cell-based; settings: A549, 72 h
Method in brief: (§2)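 Cells seeded at 8 × 10³ per well in complete medium and exposed to a range of compound concentrations at 37 °C for 72 h. Viability read by MTT test. IC50 taken as the concentration inhibiting proliferation by 50%.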

CCRF-CEM [3] = assay: Antiproliferative activity against human CEM cells after 72 hrs by MTT assay; assay type: functional, cell-based; method in brief: as §2
[4] = Antiproliferative activity against human vinblastine-resistant CEM/VBL100 cells after 72 hrs by MTT assay; assay type: functional, cell-based; settings: CEM/VBL100, 72 h; method in brief: as §2

SMILES | IC50 (MOLT-4) [µM] | IC50 (L1210) [µM] | IC50 (CCRF-CEM [1]) [µM] | IC50 (HeLa) [µM] | IC50 (FM3A) [µM] | inhibition (Bos taurus) | IC50 [2] [µM] | IC50 (CCRF-CEM [3]) [µM] | IC50 [4] [µM]
COc1cc(C(=O)c2sc(N(C)Cc3ccccc3)nc2N)cc(OC)c1OC | > 200 | > 200 | > 200 | > 200 | > 200 | – | – | – | –
Nc1nc(N2CCCC2)sc1C(=O)c1ccc(Cl)cc1 | > 200 | > 200 | > 200 | > 200 | > 200 | – | – | – | –
COc1cc(C(=O)c2sc(N3CCCCC3)nc2N)cc(OC)c1OC | 16 | 43 | 22 | 11 | 39 | inactive | – | – | –
CC(=O)O[C@H]1C(=O)[C@@]2(C)[C@H]([C@H](OC(=O)c3ccccc3)[C@]3(O)C[C@H](OC(=O)[C@H](O)[C@@H](NC(=O)c4ccccc4)c4ccccc4)C(C)=C1C3(C)C)[C@]1(OC(C)=O)CO[C@@H]1C[C@@H]2O [PACLITAXEL] | – | – | – | – | – | – | 0.075 | – | –
COc1cccc(C(=O)c2sc(N3CCCC3)nc2N)c1 | > 200 | > 200 | > 200 | > 200 | > 200 | – | – | – | –
COc1cc(C(=O)c2sc(N3CCOCC3)nc2N)cc(OC)c1OC | 22 | 38 | 25 | 8.8 | 24 | inactive | – | – | –
CC[C@]1(O)C[C@@H]2CN(CCc3c([nH]c4ccccc34)[C@@](C(=O)OC)(c3cc4c(cc3OC)N(C)[C@H]3[C@@](O)(C(=O)OC)[C@H](OC(C)=O)[C@]5(CC)C=CCN6CC[C@]43[C@@H]65)C2)C1 [VINBLASTINE] | – | – | – | – | – | – | – | 0.004 | 0.23
COc1cc(C(=O)c2sc(N)nc2N)cc(OC)c1OC | – | 48 | 42 | 31 | 63 | inactive | – | – | –
COc1cc(C(=O)c2sc(N(C)C)nc2N)cc(OC)c1OC | – | 11 | 11 | 8.2 | 12 | inactive | – | – | –
COc1ccc(C(=O)c2sc(N3CCCC3)nc2N)cc1 | > 200 | > 200 | > 200 | > 200 | > 200 | – | – | – | –
CCN(CC)c1nc(N)c(C(=O)c2cc(OC)c(OC)c(OC)c2)s1 | – | 62 | 78 | 38 | 115 | inactive | – | – | –
CCCCN(C)c1nc(N)c(C(=O)c2cc(OC)c(OC)c(OC)c2)s1 | 32 | 53 | 42 | 31 | 47 | – | – | – | –
COc1ccc(/C=C\c2cc(OC)c(OC)c(OC)c2)cc1O [COMBRETASTATIN A4] | – | 0.003 | 0.002 | 0.002 | – | – | – | – | –
COc1ccccc1C(=O)c1sc(N2CCCC2)nc1N | > 200 | > 200 | 171 | 185 | > 200 | – | – | – | –
Nc1nc(N2CCCC2)sc1C(=O)c1ccc(Br)cc1 | > 200 | > 200 | > 200 | > 200 | > 200 | – | – | – | –
Nc1nc(N2CCCC2)sc1C(=O)c1ccccc1 | > 200 | > 200 | > 200 | > 200 | > 200 | – | – | – | –
COc1ccc(C(=O)c2sc(N3CCCC3)nc2N)cc1OC | 31 | 60 | 19 | 36 | 112 | – | – | – | –
